Laboratory results published in ChEMBL document CHEMBL1152253, “Inhibition of the CRM1-mediated nucleocytoplasmic transport by N-azolylacrylates: structure-activity relationship and mechanism of action” (Bioorg Med Chem, 2008).
≈ marks a conversion by molar mass, not a printed value. Calls of active or inactive are those of the source. No cut-off for these calls is given here.

Columns and labels:
HeLa [1] = assay: Inhibition of Rev-BFP/CRM1Cys528Ser-EYFP mutant interaction in human HeLa cells assessed as Rev-BFP/CRM1Cys528Ser-EYFP nuclear colocalization at 25 nM after 2 hrs by fluorescence microscopy; type: cell-based
How it was run: (§1)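 HeLa cells were co-transfected with Rev-BFP and CRM1-EYFP constructs (wild type or Cys528 mutant). One day later cells were PBS-washed and treated with compound in complete DMEM. Live cells were imaged by confocal microscopy at 30, 120 and 180 min and at 24 h. BFP was excited by a multiphoton laser at 760 nm, with emission collected at 390–480 nm. Read-out was Rev-dependent nucleolar co-localization of CRM1-EYFP.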

HeLa [2] = assay: Inhibition of Rev-BFP/CRM1-EYFP interaction in human HeLa cells assessed as Rev-BFP/CRM1-EYFP nuclear colocalization by fluorescence microscopy; type: cell-based; how it was run: as §1
[3] = target: Exportin-1 (Homo sapiens) (UniProt O14980); assay: Inhibition of CRM1-mediated nucleocytoplasmic transport of RevM5 mutant in HEK293 cells assessed as RevM5-GFP nuclear localization at 10 ug/ml after 2 hrs by fluorescence microscopy; type: cell-based
Chain of Exportin-1 (Homo sapiens) (O14980 whole entry): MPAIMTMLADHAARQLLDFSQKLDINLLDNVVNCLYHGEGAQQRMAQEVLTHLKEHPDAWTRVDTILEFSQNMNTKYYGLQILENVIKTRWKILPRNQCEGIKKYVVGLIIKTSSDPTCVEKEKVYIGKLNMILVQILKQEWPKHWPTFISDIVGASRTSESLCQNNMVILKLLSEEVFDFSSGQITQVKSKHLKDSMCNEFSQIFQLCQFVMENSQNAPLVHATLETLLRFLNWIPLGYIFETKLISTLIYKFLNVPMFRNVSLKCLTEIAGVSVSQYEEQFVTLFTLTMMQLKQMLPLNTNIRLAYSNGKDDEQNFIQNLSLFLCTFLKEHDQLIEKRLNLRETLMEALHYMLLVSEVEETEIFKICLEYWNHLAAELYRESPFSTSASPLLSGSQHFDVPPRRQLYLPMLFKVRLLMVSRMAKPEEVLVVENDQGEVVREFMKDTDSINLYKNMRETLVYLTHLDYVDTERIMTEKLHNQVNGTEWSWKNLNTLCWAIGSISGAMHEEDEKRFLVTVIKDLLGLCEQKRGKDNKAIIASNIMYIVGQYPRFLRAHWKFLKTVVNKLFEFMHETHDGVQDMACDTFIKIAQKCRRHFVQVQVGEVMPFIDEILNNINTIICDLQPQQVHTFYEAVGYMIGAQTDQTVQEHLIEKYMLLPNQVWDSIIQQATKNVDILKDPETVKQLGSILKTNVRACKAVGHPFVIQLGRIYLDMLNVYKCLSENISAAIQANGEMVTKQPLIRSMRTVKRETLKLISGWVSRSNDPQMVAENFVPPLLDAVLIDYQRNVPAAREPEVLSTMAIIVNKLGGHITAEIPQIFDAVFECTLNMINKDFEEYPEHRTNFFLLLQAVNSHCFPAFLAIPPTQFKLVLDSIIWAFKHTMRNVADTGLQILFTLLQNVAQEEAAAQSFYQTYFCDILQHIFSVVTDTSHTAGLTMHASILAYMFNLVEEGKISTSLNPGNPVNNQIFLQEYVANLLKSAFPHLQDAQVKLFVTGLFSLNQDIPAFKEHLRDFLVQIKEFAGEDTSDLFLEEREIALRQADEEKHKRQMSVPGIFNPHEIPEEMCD
How it was run: (§2)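 HEK 293T cells in 96-well trays were transfected with pRevM5-GFP by calcium phosphate, and compound was added one day later. RevM5-GFP distribution was scored by fluorescence microscopy 2 h after addition. Mainly nuclear localization was scored positive; cytoplasmic localization was scored negative.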

[4] = target: Exportin-1 (Homo sapiens) (UniProt O14980); assay: Inhibition of CRM1-mediated nucleocytoplasmic transport of RevM5 mutant in HEK293 cells assessed as RevM5-GFP nuclear localization at 0.08 ug/ml after 2 hrs by fluorescence microscopy; type: cell-based; how it was run: as §2
[5] = target: Exportin-1 (Homo sapiens) (UniProt O14980); assay: Inhibition of CRM1-mediated nucleocytoplasmic transport of RevM5 mutant in HEK293 cells assessed as RevM5-GFP nuclear localization at 0.4 ug/ml after 2 hrs by fluorescence microscopy; type: cell-based; how it was run: as §2
[6] = target: Exportin-1 (Homo sapiens) (UniProt O14980); assay: Inhibition of CRM1-mediated nucleocytoplasmic transport of RevM5 mutant in HEK293 cells assessed as RevM5-GFP nuclear localization at 2 ug/ml after 2 hrs by fluorescence microscopy; type: cell-based; how it was run: as §2
[7] = system: Human immunodeficiency virus 1; assay: Antiviral activity against HIV1 NL4-3 infected in HEK293T cells assessed as inhibition of virion-associated p24 antigen production after 24 hrs by ELISA; type: functional, organism-based; details: for Activity: HEK-293T; for EC50: Human immunodeficiency virus 1, NL4-3, HEK-293T
How it was run: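 HEK 293T cells in DMEM with 10% heat-inactivated FCS were transfected with the HIV-1 molecular clone NL4-3 by calcium phosphate. Compounds were added at a range of concentrations. Virus-associated p24 antigen in the supernatant was measured by ELISA 24 h after compound addition.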

HeLa [8] = assay: Inhibition of Rev-BFP/CRM1Cys528Ser-EYFP mutant interaction in human HeLa cells assessed as Rev-BFP/CRM1Cys528Ser-EYFP nuclear colocalization after 2 hrs by fluorescence microscopy; type: cell-based
How it was run: (§3)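 HeLa cells were co-transfected with Rev-BFP and the EYFP-CRM1 Cys528 mutant. One day after transfection they were washed with PBS and treated with compound in complete DMEM. Co-localization was followed by live-cell confocal microscopy at 30, 120 and 180 min and 24 h.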

[9] = target: Exportin-1 (Homo sapiens) (UniProt O14980); assay: Inhibition of CRM1-mediated nucleocytoplasmic transport of HIV1 RevM5 mutant in human HeLa cells assessed as HIV1 RevM5-GFP nuclear localization at 10 ug/ml after 2 hrs by fluorescence microscopy; type: cell-based
How it was run: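 HeLa cells, grown in DMEM with 10% heat-inactivated FCS, 2 mM L-glutamine, 0.1% bicarbonate and gentamicin, were plated on glass-bottom dishes and transfected to express RevM5-GFP. RevM5-GFP is a Rev mutant that stays cytoplasmic but can still enter the nucleus. Compound was added, and after 2 h cellular RevM5-GFP distribution, nuclear versus cytoplasmic, was read by fluorescence microscopy with DIC images.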

[10] = Cytotoxicity against HIV1 3B infected human OM10.1 cells at 20 ug/mL after 48 hrs by MTT assay; type: cell-based
How it was run: (§4)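 Cytotoxicity was read by MTT viability staining on the same TNF-α-stimulated (1 ng/ml), twice-washed HIV-1(IIIB) chronically infected OM10.1 cultures (120,000 cells/well). Compound was present throughout the 48 h incubation at 37 °C.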

[11] = system: Human immunodeficiency virus 1; assay: Antiviral activity against HIV1 3B infected in human OM10.1 cells assessed as inhibition of TNF-alpha-induced viral p24 production at 5 ug/mL after 48 hrs by ELISA; type: functional; parameters: scale not given: the % may be the effect or the level left
How it was run: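 OM10.1 cells chronically infected with HIV-1(IIIB), grown in RPMI 1640 with 10% FCS, were washed twice to remove cell-free virus and seeded at 120,000 cells/well with compound. Cultures were stimulated with 1 ng/ml TNF-α and incubated 48 h at 37 °C. Supernatant p24 was measured by ELISA.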

[12] = Cytotoxicity against HIV1 3B infected human OM10.1 cells at 10 ug/mL after 48 hrs by MTT assay; type: cell-based; how it was run: as §4
HeLa [13] = assay: Inhibition of Rev-BFP/CRM1Cys528Ser-EYFP mutant interaction in human HeLa cells assessed as Rev-BFP/CRM1Cys528Ser-EYFP nuclear colocalization at 10 ug/mL after 2 hrs by fluorescence microscopy; type: cell-based; how it was run: as §3
HeLa [14] = assay: Inhibition of Rev-BFP/CRM1-EYFP interaction in human HeLa cells assessed as Rev-BFP/CRM1-EYFP nuclear colocalization at 10 ug/mL after 120 mins by fluorescence microscopy; type: cell-based
How it was run: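 HeLa cells on glass-bottom dishes, about 50% confluent, were co-transfected with Rev-BFP and CRM1-EYFP. One day later cells were washed with PBS and treated with compound in complete DMEM. Nucleolar co-localization of CRM1-EYFP with Rev was examined by live confocal microscopy at 30, 120 and 180 min and 24 h.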

Row | Compound | Activity [3] | Activity [4] | Activity [5] | Activity [6] | other results
1 | CCC(=C/[C@H](C)C/C=C/C(C)=C/[C@@H](C)C(=O)[C@@H](C)[C@H](O)[C@@H](C)C/C(C)=C/C(=O)O)/C=C/[C@@H]1OC(=O)C=C[C@@H]1C | – | – | – | – | Activity (HeLa [1]): inactive; Activity (HeLa [2]): inactive
2 | c1ccc(-c2nnn[nH]2)cc1 | inactive | inactive | inactive | inactive | –
3 | Clc1ccccc1-c1nnn[nH]1 | inactive | inactive | inactive | inactive | –
4 | Clc1ccc(-c2nnn[nH]2)cc1 | inactive | inactive | inactive | inactive | –
5 | Clc1cccc(-c2nnn[nH]2)c1 | inactive | inactive | inactive | inactive | Activity [7]: inactive; Activity (HeLa [8]): inactive; Activity [9]: inactive
6 | CCOC(=O)/C=C\n1nnnc1-c1cccc(I)c1 | inactive | inactive | inactive | inactive | –
7 | CCOC(=O)/C=C/n1nnc(-c2cc(Cl)ccc2N)n1 | Active | inactive | inactive | Active | –
8 | CCOC(=O)/C=C\n1nnc(-c2cc(Cl)ccc2N)n1 | Active | inactive | Active | Active | –
9 | CCOC(=O)/C=C/n1nnc(-c2cccc(F)c2)n1 | Active | inactive | inactive | inactive | –
10 | CCOC(=O)/C=C\n1nnnc1-c1cccc(Br)c1 | inactive | inactive | inactive | inactive | –
11 | CCOC(=O)/C=C\n1nnnc1-c1cccc(Cl)c1 | Active | inactive | inactive | inactive | –
12 | Ic1cccc(-c2nnn[nH]2)c1 | inactive | inactive | inactive | inactive | –
13 | Cc1ccnc2c1NC(=O)c1cccnc1N2C1CC1 | – | – | – | – | Activity [7]: inactive
14 | CCOC(=O)/C=C/n1nnc(-c2ccc(Cl)cc2)n1 | Active | inactive | inactive | inactive | –
15 | Nc1cc(Cl)ccc1-c1nnn[nH]1 | inactive | inactive | inactive | inactive | –
16 | CCOC(=O)/C=C\n1nnnc1-c1ccc(Cl)cc1 | Active | inactive | inactive | inactive | –
17 | CCOC(=O)/C=C/n1nnc(-c2cccc(Cl)c2)n1 | Active | inactive | inactive | – | EC50 [7]: 0.6 µg/mL (≈ 2.15 µM); Activity [10]: Toxic; Activity [11]: 94%; Activity [12]: Toxic
18 | CCOC(=O)/C=C/n1ccc(-c2ccccc2)n1 | inactive | inactive | inactive | inactive | –
19 | CCOC(=O)/C=C\n1nnc(-c2cccc(Cl)c2)n1 | Active | inactive | – | Active | EC50 [7]: 0.2 µg/mL (≈ 0.718 µM); Activity (HeLa [13]): inactive; Activity [10]: Toxic; Activity [9]: Active; Activity (HeLa [14]): Active; Activity [11]: 94%; Activity [12]: Toxic
20 | CCOC(=O)/C=C/n1ncnn1 | inactive | inactive | inactive | inactive | –
21 | CCOC(=O)/C=C/n1cnc(-c2ccccc2N)n1 | inactive | inactive | inactive | inactive | –
22 | CCOC(=O)/C=C\n1nnnc1-c1cccc(F)c1 | inactive | inactive | inactive | inactive | –
